Consider 19 compounds from ChEMBL document CHEMBL1137014, “Structure-activity study of new inhibitors of human betaine-homocysteine S-methyltransferase” (J Med Chem, 2009).

Molecules are shown by their SMILES.

In the first assay the target is T1, Betaine--homocysteine S-methyltransferase 1 (Homo sapiens) (UniProt Q93088).
T1 sequence (whole entry): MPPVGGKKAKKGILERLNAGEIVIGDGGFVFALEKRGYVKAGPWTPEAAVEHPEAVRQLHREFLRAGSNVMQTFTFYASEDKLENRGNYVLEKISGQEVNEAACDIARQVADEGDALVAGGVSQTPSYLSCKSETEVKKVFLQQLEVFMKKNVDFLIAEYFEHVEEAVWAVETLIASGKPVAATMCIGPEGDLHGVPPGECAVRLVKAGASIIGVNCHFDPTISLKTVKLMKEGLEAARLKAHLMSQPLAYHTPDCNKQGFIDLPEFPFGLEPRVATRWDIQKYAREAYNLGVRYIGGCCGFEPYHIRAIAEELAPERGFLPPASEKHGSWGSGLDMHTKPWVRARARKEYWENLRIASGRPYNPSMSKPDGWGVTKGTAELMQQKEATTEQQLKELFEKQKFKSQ
Briefly: Inhibition of human recombinant BHMT expressed in Escherichia coli at 20 uM using 0.25 mM betaine and 0.1 mM DL-homocysteine as substrate. The essentials: (§1)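 Radiometric assay with 0.2 μM enzyme, preincubated with inhibitor, then 100 μM DL-homocysteine (fresh from thiolactone) and 250 μM [methyl-14C]betaine. Run in 50 mM K-phosphate pH 7.5 with 10 mM β-mercaptoethanol, 37 °C, 30 min; stopped on ice. […] Enzyme-free blanks subtracted; triplicates; activity expressed relative to no-inhibitor control.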
What is called inhibition is the drop in the measured response relative to a control, in per cent. In the case of `C[C@@H](NCCSCCC(N)C(=O)O)C(=O)O` (mixture of isomers), the inhibition came to 15.5%.
As for `C[C@H](NCCSCCC(N)C(=O)O)C(=O)O` (mixture of isomers), the inhibition amounted to 19.8%.
Take `CC(C)(CCSCCC(N)C(=O)O)CC(=O)O` (racemic): the inhibition was 100%.
Take `NC(CC[Se]CCCCC(=O)O)C(=O)O` (racemic): the inhibition stood at 100%.
As to `NC(CCSCSCCC(=O)O)C(=O)O` (racemic), the inhibition was determined as 97.6%.
`C[C@@H](CCSCC[C@@H](N)C(=O)O)CC(=O)O` (racemic): the inhibition was 100%.
Same read-out and setting: the same measure for `CN(CCSCCC(N)C(=O)O)CC(=O)O` (racemic): 98.5%.
Still for that read-out and setting: the same measure for `CN(CCCSCCC(N)C(=O)O)CC(=O)O` (racemic): 79%.
Take `C[N+](C)(CCCSCCC(N)C(=O)O)CC(=O)[O-]` (racemic): the inhibition came out at 3.3%.
Regarding `C[N+](C)(CCSCCC(N)C(=O)O)CC(=O)[O-]` (racemic), the inhibition was determined as 23.8%.
With `C[N+](C)(CSCCC(N)C(=O)O)CC(=O)[O-]` (racemic), the inhibition is 0%.
Still for that read-out and setting: with `NC(CCCCCCCC(=O)O)C(=O)O` (racemic) the figure was 2.11%; with `NC(CCCSCCCC(=O)O)C(=O)O` (racemic), 5.4%; with `NC(CCOCCCCC(=O)O)C(=O)O` (racemic), 9.8%.
Turning to `NC(CCSCCNCC(=O)O)C(=O)O` (racemic), the inhibition is 37.1%.
Regarding `NC(CCSCCNCCC(=O)O)C(=O)O` (racemic), the inhibition stood at 0%.
The same measure, in the same setting: with `NC(CCSSCCCC(=O)O)C(=O)O` (racemic) the figure was 19.1%.

A further assay addresses T1, Betaine--homocysteine S-methyltransferase 1 (Homo sapiens). Briefly: Inhibition of human recombinant BHMT expressed in Escherichia coli at 1 uM using 0.25 mM betaine and 0.1 mM DL-homocysteine as substrate. The method in brief:
as §1
`CC(C)(CCSCCC(N)C(=O)O)CC(=O)O` (racemic): the inhibition turned out to be 98.1%.
`NC(CC[Se]CCCCC(=O)O)C(=O)O` (racemic): the inhibition worked out at 94.3%.
With `NC(CCSCSCCC(=O)O)C(=O)O` (racemic), the inhibition is 26.3%.
As for `C[C@@H](CCSCC[C@@H](N)C(=O)O)CC(=O)O` (racemic), the inhibition is 97.8%.
Regarding `CN(CCSCCC(N)C(=O)O)CC(=O)O` (racemic), the inhibition worked out at 58.9%.
For the compound `CN(CCCSCCC(N)C(=O)O)CC(=O)O` (racemic), the inhibition was determined as 22.4%.
With `C[N+](C)(CCCSCCC(N)C(=O)O)CC(=O)[O-]` (racemic), the inhibition was 0%.
Regarding `C[N+](C)(CCSCCC(N)C(=O)O)CC(=O)[O-]` (racemic), the inhibition worked out at 5.1%.
Turning to `C[N+](C)(CSCCC(N)C(=O)O)CC(=O)[O-]` (racemic), the inhibition worked out at 0%.

The target in a further assay is T2, Betaine--homocysteine S-methyltransferase 1 (Homo sapiens, UniProt Q93088).
T2 sequence (Q93088 whole entry): T1 sequence (whole entry)
Briefly: Inhibition of human recombinant BHMT expressed in Escherichia coli using 2 mM betaine and 1 mM DL-homocysteine as substrate. The essentials: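 Same radiometric Dowex assay as for percent inhibition (0.2 μM enzyme, pH 7.5 K-phosphate, 37 °C, 30 min), but with 1 mM DL-homocysteine and 2 mM 14C-betaine. Ten inhibitor concentrations in duplicate per curve, IC50 by nonlinear regression. Three independent experiments, mean ± SEM.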
As a reminder, the IC50 is the midpoint of a concentration-inhibition curve. `CC(C)(CCSCC[C@@H](N)C(=O)O)CC(=O)O`: the IC50 amounted to 701 nM.
In the case of `CC(C)(CCSCC[C@H](N)C(=O)O)CC(=O)O`, the IC50 turned out to be 64 nM.
Turning to `CC(C)(CCSCCC(N)C(=O)O)CC(=O)O` (racemic), the IC50 was 84 nM.
For the compound `NC(CC[Se]CCCCC(=O)O)C(=O)O` (racemic), the IC50 worked out at 649 nM.
With `NC(CCSCSCCC(=O)O)C(=O)O` (racemic), the IC50 came out at 3260 nM.
In the case of `C[C@@H](CCSCC[C@@H](N)C(=O)O)CC(=O)O` (racemic), the IC50 worked out at 139 nM.
With `CN(CCSCCC(N)C(=O)O)CC(=O)O` (racemic), the IC50 worked out at 2500 nM.

A further assay deals with T2, Betaine--homocysteine S-methyltransferase 1. As to the kind of experiment: Binding affinity to human recombinant BHMT expressed in Escherichia coli by isothermal titration calorimetry. The essentials:
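ITC at 25 °C in 50 mM HEPES/NaOH, ACES/NaOH or Tris/HCl, pH 7.5, with 5 mM β-mercaptoethanol, no substrates present. 9 μL aliquots of 50 μM ligand injected into 5.1 μM protein (monomer, quantified by amino acid analysis after dialysis) until saturation. Heats corrected for dilution using buffer-only injections and fitted to the integrated heats.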
For orientation: ITC needs no label: the signal is the heat of the interaction.
Broadly, the Kd is the concentration at which binding is half-saturated. As to `CC(C)(CCSCC[C@H](N)C(=O)O)CC(=O)O`, the Kd was determined as 51 nM.
